Active and inactive are the calls of the source. The rule behind the calls is not given here.
Key:
[1] = target: T1, Muscarinic acetylcholine receptor M2 (Homo sapiens, UniProt P08172); assay: Displacement of [3H] NMS from muscarinic M2 receptor (unknown origin)
T1 sequence (P08172 whole entry): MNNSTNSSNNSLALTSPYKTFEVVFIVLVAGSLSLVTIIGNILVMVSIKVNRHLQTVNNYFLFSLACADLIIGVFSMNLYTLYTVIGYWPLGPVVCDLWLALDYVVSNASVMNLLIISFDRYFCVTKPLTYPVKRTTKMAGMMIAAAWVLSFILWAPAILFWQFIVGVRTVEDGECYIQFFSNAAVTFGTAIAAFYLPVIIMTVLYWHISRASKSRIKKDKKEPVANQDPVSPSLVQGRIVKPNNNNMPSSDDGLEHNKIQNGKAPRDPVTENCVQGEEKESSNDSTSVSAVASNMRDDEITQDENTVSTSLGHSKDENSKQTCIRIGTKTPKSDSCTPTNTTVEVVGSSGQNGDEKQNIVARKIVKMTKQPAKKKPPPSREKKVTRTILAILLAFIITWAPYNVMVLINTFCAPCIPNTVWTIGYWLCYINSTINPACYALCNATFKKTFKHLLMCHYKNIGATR
How it was run: (§1)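 Radioligand competition binding; Ki given as mean ± SD from two individual experiments, each run in triplicate.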

[2] = target: D(2) dopamine receptor (Homo sapiens, UniProt P14416); assay: Displacement of [3H] Spiperone from human D2S receptor expressed in CHO cells by competitive radioligand binding assay; assay type: cell-based
Chain of D(2) dopamine receptor (P14416 whole entry): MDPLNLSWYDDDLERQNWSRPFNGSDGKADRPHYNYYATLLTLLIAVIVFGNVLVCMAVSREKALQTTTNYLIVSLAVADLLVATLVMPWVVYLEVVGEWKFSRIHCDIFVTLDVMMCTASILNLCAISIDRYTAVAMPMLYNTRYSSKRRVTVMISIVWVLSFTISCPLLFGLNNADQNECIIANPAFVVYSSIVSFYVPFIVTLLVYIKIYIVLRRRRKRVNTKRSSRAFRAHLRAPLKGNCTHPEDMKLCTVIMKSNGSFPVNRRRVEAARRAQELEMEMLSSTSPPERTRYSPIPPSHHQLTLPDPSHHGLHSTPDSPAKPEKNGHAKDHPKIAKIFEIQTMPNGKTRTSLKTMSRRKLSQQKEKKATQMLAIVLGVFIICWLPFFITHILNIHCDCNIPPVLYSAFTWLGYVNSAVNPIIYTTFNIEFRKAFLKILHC

[3] = target: T2, Alpha-1A adrenergic receptor (Homo sapiens) (UniProt P35348); assay: Antagonist activity at human alpha1A adrenergic receptor expressed in HEK293T cells assessed as accumulation of inositol monophosphate using d2-labelled IP1 conjugate incubated for 60 mins by HTRF assay; assay type: functional, cell-based
T2 sequence (whole entry): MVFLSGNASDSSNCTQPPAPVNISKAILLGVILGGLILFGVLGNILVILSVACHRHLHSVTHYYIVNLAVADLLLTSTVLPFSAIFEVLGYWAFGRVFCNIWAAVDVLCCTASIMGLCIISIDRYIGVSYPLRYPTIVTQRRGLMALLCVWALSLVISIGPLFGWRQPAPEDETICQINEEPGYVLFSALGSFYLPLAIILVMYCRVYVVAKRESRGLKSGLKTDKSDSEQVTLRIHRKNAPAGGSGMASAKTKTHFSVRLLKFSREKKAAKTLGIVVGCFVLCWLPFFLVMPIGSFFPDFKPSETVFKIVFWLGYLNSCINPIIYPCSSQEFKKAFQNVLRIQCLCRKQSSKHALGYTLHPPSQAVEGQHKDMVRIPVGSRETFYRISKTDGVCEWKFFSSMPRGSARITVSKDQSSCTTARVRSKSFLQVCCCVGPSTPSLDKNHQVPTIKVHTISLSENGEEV

[4] = target: Beta-2 adrenergic receptor (Homo sapiens, UniProt P07550); assay: Displacement of [3H] CGP12177 from beta2 adrenergic receptor (unknown origin)
Chain of Beta-2 adrenergic receptor (P07550 whole entry): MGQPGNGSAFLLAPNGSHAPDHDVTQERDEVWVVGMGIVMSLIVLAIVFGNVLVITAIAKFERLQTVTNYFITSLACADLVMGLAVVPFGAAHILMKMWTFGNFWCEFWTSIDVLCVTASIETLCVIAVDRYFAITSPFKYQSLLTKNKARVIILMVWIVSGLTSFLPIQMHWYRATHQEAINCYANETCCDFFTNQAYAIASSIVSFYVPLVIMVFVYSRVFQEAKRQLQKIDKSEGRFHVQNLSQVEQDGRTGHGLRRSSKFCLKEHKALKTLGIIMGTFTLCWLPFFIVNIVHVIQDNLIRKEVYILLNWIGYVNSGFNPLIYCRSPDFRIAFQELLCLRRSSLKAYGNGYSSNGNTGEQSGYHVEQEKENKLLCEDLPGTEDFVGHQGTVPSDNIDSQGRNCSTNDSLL

[5] = target: T3, Muscarinic acetylcholine receptor M1 (Homo sapiens, UniProt P11229); assay: Displacement of [3H] NMS from muscarinic M1 receptor (unknown origin); how it was run: as §1
T3 sequence (P11229 whole entry): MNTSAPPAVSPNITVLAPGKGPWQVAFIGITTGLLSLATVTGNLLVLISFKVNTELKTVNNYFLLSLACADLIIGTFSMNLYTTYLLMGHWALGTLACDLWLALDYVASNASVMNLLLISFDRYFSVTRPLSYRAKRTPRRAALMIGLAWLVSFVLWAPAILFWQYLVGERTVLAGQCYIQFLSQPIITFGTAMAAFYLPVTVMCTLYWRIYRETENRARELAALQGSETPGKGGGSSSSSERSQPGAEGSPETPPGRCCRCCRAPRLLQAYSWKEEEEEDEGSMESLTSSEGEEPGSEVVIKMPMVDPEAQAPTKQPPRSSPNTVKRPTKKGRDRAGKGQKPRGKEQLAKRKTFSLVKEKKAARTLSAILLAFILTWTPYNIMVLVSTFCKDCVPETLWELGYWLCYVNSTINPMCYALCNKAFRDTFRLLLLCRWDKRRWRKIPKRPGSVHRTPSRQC

[6] = target: Delta-type opioid receptor (Homo sapiens, UniProt P41143); assay: Displacement of [3H] diprenorphine from delta opioid receptor (unknown origin)
Chain of Delta-type opioid receptor (P41143 whole entry): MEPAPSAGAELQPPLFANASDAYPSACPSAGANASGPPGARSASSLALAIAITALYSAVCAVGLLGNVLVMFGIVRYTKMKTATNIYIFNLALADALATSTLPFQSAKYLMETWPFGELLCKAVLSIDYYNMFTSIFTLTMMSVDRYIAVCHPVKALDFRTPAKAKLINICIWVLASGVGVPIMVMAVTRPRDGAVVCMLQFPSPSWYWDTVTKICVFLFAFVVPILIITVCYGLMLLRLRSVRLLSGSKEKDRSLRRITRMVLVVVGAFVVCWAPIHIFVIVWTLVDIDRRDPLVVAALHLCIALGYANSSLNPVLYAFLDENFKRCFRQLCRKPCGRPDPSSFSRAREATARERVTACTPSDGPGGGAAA

[7] = target: T4, D(4) dopamine receptor (Homo sapiens, UniProt P21917); assay type: cell-based, HEK293
T4 sequence (P21917 whole entry): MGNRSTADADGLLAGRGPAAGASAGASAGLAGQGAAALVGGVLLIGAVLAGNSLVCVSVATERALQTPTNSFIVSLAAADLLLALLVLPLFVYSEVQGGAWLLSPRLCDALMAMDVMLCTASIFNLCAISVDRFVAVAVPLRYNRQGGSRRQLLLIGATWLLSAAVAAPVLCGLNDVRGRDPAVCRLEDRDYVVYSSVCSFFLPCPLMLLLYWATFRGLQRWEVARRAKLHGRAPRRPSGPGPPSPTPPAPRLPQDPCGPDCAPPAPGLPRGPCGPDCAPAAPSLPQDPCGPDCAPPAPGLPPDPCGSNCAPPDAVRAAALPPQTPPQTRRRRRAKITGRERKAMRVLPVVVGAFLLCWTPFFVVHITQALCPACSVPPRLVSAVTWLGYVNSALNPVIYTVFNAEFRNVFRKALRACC

[8] = target: T4, D(4) dopamine receptor; assay: Agonist activity at human D4 receptor expressed in HEK293T cells co-expressing G-alphaqi assessed as accumulation of inositol monophosphate using d2-labelled IP1 conjugate incubated for 90 mins by HTRF assay; assay type: functional, cell-based
[9] = target: D(3) dopamine receptor (Homo sapiens, UniProt P35462); assay: Displacement of [3H] Spiperone from human D3 receptor expressed in CHO cells by competitive radioligand binding assay; assay type: cell-based
Chain of D(3) dopamine receptor (P35462 whole entry): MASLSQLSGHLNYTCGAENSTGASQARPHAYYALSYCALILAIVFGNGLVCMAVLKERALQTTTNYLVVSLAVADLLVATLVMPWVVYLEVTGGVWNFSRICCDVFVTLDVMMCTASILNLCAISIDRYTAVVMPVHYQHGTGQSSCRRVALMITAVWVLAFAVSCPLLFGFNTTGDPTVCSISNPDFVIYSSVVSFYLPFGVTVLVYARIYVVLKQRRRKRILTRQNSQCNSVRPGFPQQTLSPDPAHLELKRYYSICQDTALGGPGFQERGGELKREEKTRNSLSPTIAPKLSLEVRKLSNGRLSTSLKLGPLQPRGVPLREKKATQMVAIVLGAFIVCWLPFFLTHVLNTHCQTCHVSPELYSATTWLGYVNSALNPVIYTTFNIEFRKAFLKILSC

[10] = species on record: Homo sapiens; assay: Selectivity index, ratio of Ki for displacement of [3H] prazosin from alpha1A adrenergic receptor to Ki for displacement of [3H] Spiperone from human D4.4 receptor expressed in CHO cells; assay type: cell-based
[11] = target: Muscarinic acetylcholine receptor M3 (Homo sapiens, UniProt P20309); assay: Displacement of [3H] NMS from muscarinic M3 receptor (unknown origin); how it was run: as §1
Chain of Muscarinic acetylcholine receptor M3 (P20309 whole entry): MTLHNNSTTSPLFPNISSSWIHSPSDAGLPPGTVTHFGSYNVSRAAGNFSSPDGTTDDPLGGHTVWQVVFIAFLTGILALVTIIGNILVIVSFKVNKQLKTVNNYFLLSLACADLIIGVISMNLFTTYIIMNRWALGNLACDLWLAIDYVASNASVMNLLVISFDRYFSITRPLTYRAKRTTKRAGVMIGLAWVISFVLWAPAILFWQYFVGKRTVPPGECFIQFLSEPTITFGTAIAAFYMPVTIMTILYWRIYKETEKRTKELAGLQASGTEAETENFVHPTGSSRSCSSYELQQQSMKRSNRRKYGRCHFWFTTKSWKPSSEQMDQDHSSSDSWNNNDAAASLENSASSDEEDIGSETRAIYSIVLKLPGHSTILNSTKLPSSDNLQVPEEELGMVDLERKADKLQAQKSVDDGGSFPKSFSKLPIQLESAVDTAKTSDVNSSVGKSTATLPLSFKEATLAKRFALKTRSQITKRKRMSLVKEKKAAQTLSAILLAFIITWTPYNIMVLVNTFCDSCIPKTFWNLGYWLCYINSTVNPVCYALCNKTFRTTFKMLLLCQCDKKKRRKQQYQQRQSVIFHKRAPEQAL

[12] = target: 5-hydroxytryptamine receptor 2A (Homo sapiens, UniProt P28223); assay: Displacement of [3H] Ketanserin from 5HT2A receptor (unknown origin)
Chain of 5-hydroxytryptamine receptor 2A (P28223 whole entry): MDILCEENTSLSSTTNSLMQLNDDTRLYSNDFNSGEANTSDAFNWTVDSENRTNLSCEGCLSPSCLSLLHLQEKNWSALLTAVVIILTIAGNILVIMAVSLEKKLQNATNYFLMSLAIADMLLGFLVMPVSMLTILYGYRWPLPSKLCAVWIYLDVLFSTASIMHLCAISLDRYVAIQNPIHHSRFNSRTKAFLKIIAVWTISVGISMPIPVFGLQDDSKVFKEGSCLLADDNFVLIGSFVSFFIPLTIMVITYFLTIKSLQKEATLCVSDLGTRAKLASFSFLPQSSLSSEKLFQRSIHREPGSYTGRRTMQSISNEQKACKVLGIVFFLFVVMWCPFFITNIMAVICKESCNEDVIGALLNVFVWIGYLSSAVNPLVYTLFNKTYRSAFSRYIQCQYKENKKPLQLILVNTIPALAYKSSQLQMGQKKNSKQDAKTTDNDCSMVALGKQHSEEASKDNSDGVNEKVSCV

- Ki [1]: 17000 nM
- Ki [2]: 110 nM
- Activity [3]: inactive
- Ki [4]: 4500 nM
- Ki [5]: 15000 nM
- Ki [6]: 19000 nM
- EC50 [7]: 500 nM
- EC50 [8]: 41 nM
- Ki [9]: 310 nM
- Ki [11]: 37000 nM
- Ki [12]: 130 nM
Structure (SMILES): COc1ccccc1N1CCN(CCCNC(=O)NN(Cc2ccc(F)cc2)c2ccccc2)CC1
- Ratio Ki [10]: 2.9
